Results published in ChEMBL document CHEMBL1148324 (J Med Chem, 2004).

Assays:
[1] = biological target: T1, Sulfonylurea receptors; K-ATP channels (Homo sapiens, UniProt O60706+Q09428+Q14654+Q15842); assay: (§1) Evaluated for K-ATP activity in terms of change in membrane potential through guinea pig bladder assay; format: functional, Cavia porcellus; details: target entry is the homologue from another species
[2] = biological target: T1, Sulfonylurea receptors; K-ATP channels; assay: Evaluated for K-ATP activity in terms of stable twitch response through field-stimulated landrace pig detrusor assay; format: functional, Sus scrofa; details: target entry is the homologue from another species
[3] = biological target: Sulfonylurea receptors; K-ATP channels (UniProt Q14654+O60706+Q09428+Q15842); assay: as §1; format: functional, Cavia porcellus; details: target entry is the homologue from another species
Chain of Sulfonylurea receptors; K-ATP channels (UniProt Q14654+O60706+Q09428+Q15842) (Q14654 whole entry): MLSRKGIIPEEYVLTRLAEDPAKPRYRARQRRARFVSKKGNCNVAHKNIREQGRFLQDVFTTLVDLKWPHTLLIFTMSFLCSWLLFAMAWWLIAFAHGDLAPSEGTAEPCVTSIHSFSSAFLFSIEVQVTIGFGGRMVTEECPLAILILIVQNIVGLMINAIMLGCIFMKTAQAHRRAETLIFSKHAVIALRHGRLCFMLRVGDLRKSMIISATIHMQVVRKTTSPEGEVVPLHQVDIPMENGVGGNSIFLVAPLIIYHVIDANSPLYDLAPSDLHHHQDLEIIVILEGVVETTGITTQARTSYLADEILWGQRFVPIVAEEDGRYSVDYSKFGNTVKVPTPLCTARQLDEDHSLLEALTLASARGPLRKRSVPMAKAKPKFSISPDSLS
Chain of Sulfonylurea receptors; K-ATP channels (UniProt Q14654+O60706+Q09428+Q15842) (O60706 whole entry): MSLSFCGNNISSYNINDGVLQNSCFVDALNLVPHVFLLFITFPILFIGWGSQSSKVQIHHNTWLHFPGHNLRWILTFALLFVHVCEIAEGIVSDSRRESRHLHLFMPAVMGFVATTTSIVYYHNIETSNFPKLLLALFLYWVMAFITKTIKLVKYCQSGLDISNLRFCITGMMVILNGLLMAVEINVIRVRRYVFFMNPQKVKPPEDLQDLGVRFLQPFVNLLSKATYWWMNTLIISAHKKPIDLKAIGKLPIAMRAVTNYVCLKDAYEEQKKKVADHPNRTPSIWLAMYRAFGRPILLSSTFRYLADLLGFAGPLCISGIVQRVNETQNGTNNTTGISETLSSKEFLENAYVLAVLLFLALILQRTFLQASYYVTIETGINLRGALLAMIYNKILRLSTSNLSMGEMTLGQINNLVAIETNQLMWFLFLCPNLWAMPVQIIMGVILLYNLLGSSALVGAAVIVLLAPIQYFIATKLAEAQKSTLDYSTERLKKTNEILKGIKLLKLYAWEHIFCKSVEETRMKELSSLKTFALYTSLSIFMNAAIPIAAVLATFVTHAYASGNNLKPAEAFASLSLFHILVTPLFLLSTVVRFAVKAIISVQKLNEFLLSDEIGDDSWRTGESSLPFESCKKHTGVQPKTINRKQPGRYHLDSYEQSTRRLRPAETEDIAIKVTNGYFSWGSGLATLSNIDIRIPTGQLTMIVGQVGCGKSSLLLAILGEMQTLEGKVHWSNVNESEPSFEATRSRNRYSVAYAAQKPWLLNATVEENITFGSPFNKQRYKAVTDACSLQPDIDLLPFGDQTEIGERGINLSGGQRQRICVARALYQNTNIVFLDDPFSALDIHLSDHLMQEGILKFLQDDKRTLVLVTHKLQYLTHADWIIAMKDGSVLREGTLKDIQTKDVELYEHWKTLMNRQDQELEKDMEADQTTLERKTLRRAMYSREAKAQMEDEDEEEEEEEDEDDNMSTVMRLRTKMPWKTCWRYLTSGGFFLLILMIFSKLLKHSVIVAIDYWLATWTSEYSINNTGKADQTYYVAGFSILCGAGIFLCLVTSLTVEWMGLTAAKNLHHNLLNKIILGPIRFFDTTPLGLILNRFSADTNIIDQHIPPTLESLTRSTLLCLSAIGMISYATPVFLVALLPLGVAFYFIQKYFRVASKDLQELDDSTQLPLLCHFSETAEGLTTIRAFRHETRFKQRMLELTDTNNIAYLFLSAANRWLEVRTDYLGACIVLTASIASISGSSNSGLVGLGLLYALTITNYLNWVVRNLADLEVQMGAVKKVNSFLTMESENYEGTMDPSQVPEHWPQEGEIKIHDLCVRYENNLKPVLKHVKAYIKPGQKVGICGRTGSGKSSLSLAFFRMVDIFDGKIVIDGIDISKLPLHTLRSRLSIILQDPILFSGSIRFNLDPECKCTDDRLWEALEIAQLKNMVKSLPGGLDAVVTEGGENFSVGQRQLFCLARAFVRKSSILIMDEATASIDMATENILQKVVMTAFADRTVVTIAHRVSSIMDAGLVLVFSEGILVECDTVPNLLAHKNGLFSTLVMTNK
Chain of Sulfonylurea receptors; K-ATP channels (UniProt Q14654+O60706+Q09428+Q15842) (Q09428 whole entry): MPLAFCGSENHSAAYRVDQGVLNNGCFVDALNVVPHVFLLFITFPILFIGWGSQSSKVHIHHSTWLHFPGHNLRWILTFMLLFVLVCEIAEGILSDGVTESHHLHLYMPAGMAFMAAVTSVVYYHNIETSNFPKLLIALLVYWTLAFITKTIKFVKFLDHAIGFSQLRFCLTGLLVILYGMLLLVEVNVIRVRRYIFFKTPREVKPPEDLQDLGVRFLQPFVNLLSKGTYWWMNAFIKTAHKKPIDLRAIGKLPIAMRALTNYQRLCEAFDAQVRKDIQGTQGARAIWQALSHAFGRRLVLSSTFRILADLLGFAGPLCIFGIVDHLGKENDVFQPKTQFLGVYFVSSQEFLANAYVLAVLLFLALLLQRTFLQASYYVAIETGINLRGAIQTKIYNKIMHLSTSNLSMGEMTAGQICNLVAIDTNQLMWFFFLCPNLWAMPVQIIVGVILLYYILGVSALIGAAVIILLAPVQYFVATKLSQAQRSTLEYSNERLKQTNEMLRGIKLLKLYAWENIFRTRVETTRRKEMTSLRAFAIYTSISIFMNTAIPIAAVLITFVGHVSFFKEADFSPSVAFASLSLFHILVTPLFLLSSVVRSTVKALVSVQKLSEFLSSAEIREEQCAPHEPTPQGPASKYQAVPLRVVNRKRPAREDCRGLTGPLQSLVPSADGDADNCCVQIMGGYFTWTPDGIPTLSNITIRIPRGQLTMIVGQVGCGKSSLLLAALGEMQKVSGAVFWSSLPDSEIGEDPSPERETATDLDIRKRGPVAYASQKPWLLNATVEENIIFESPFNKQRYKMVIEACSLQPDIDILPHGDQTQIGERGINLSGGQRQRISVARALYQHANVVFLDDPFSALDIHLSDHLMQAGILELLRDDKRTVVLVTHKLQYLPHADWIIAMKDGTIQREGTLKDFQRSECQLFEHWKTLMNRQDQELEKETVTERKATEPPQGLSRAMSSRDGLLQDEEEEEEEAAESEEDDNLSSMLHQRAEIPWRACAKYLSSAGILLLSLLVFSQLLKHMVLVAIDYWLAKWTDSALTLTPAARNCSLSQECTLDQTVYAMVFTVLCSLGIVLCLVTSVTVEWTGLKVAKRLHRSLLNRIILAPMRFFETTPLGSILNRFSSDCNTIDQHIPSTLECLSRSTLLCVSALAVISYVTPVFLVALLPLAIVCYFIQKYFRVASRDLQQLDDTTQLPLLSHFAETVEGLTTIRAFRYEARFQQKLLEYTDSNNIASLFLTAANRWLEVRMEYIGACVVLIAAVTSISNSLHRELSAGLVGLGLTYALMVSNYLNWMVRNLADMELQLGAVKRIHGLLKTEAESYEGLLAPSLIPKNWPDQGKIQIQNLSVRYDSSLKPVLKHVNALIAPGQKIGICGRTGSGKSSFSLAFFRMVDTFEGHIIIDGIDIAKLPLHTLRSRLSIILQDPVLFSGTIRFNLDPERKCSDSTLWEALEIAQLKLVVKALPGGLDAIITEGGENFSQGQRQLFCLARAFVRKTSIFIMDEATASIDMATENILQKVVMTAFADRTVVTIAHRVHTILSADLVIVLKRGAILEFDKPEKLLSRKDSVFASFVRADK
Chain of Sulfonylurea receptors; K-ATP channels (UniProt Q14654+O60706+Q09428+Q15842) (Q15842 whole entry): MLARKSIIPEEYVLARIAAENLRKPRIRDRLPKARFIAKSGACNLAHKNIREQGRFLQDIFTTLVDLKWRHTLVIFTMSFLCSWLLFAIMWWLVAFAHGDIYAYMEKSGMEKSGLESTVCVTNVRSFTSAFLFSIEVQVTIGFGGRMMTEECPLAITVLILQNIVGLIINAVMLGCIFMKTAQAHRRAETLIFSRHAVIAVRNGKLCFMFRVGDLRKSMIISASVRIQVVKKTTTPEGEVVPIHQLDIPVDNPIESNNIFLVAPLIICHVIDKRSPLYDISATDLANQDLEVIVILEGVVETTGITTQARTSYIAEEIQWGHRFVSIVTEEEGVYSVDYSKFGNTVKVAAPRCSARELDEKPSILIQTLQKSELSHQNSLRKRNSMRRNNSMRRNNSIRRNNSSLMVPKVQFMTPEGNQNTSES

[4] = species on record: Sus scrofa; assay: Evaluated for change in mean arterial pressure from baseline at a plasma concentration of 44 nM in pigs; format: functional
How it was run: (§2)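 Conscious female Landrace/Yorkshire swine (~12 weeks, 14–20 kg), urethra obstructed with a 7.5 mm silver omega ring, telemeterized, held in a restraint cage with ear venous catheters. After a 30 min baseline, increasing doses are given i.v. (3 min infusion) at 30 min intervals. Plasma is sampled 15 min after each dose for LC/MS. MAP and HR are averaged in 5 min bins over each 30 min period, expressed as % change from baseline; n = 2–4.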

[5] = species on record: Sus scrofa; assay: Evaluated for change in heart rate from baseline at a plasma concentration of 12 nM in pigs; format: functional; how it was run: as §2
[6] = species on record: Sus scrofa; assay: Evaluated for change in mean arterial pressure from baseline at a plasma concentration of 167 nM in pigs; format: functional; how it was run: as §2
[7] = species on record: Sus scrofa; assay: Evaluated for change in heart rate from baseline at a plasma concentration of 167 nM in pigs; format: functional; how it was run: as §2
[8] = species on record: Sus scrofa; assay: Evaluated for change in heart rate from baseline at a plasma concentration of 44 nM in pigs; format: functional; how it was run: as §2
[9] = species on record: Sus scrofa; assay: Evaluated for change in mean arterial pressure from baseline at a plasma concentration of 12 nM in pigs; format: functional; how it was run: as §2
[10] = Selectivity expressed as the ratio of pEC50 (SLPD) and pEC50 (FSLPD); format: functional
[11] = biological target: T1, Sulfonylurea receptors; K-ATP channels; assay: Evaluated for K-ATP activity as in vitro bladder relaxation in spontaneous Landrace pig detrusor strips (SLPD); format: functional, Sus scrofa; details: target entry is the homologue from another species
How it was run: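 Bladder strips taken near the trigonal region of Landrace pig bladder, contracting spontaneously (myogenic, no cholinergic component). Test agents added at increasing concentrations; the read-out is the reduction in area under the contraction curve.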

Q: With CCOC(=O)C1=C(C(F)(F)F)NC2=C(C1c1ccc(F)c(Br)c1)S(=O)(=O)CC2 (stereo not drawn) as the molecule, how does the EC50 [1] read?
A: > 10000 nM

Q: Which EC50 [1] does the source give for O=C1CCCC2=C1[C@H](c1cc(Br)c(F)cc1O)C1=C(CCS1(=O)=O)N2 here?
A: 209 nM

Q: What about the EC50 [2] of the same molecule?
A: 676 nM

Q: With CC(=O)C1=C(C)NC2=C(C1c1ccc(F)c(Br)c1)S(=O)(=O)CCC2 (stereo not drawn) as the molecule, how does the EC50 [1] read?
A: 214 nM

Q: What about the EC50 [2] of the same molecule?
A: 794 nM

Q: For O=C1CCC2=C1[C@H](c1ccc(F)c(Br)c1)C1=C(CCS1(=O)=O)N2, which EC50 [1] is on record?
A: 575 nM

Q: What about the EC50 [2] of the same molecule?
A: 339 nM

Q: Which results are given for O=C1CCCC2=C1[C@H](c1ccc(F)c(I)c1)C1=C(CCS1(=O)=O)N2?
A: EC50 [1]: 28.2 nM; EC50 [2]: 447 nM

Q: With O=C1CCC2=C1C(c1ccc([N+](=O)[O-])s1)C1=C(CCS1(=O)=O)N2 (stereo not drawn) as the molecule, how does the Log EC50 [3] read?
A: -6.82

Q: What about the EC50 [2] of the same molecule?
A: 479 nM

Q: For CC(=O)c1cc([C@H]2C3=C(CCCC3=O)NC3=C2S(=O)(=O)CC3)ccc1F, which EC50 [1] is on record?
A: 1050 nM

Q: With O=C1CCCC2=C1C(c1ccc(F)c(Br)c1)C1=C(CCCS1(=O)=O)N2 (single isomer, unassigned; (+)) as the molecule, how does the EC50 [1] read?
A: 1200 nM

Q: And the EC50 [2]?
A: 6760 nM

Q: For O=C1CCCC2=C1[C@H](c1ccc(F)c(C(F)(F)F)c1)C1=C(CCS1(=O)=O)N2, which EC50 [1] is on record?
A: 155 nM

Q: And the EC50 [2]?
A: 977 nM

Q: For O=C1CCCC2=C1[C@H](c1ccc(F)c(-c3ccco3)c1)C1=C(CCS1(=O)=O)N2, which EC50 [1] is on record?
A: 214 nM

Q: What about the EC50 [2] of the same molecule?
A: 1700 nM

Q: With Cc1ccc([C@H]2C3=C(CCCC3=O)NC3=C2S(=O)(=O)CC3)cc1S(C)(=O)=O as the molecule, how does the EC50 [1] read?
A: > 10000 nM

Q: For CCc1ccc([C@H]2C3=C(CCCC3=O)NC3=C2S(=O)(=O)CC3)cc1[N+](=O)[O-], which EC50 [1] is on record?
A: 2290 nM

Q: With O=C1CCCC2=C1[C@H](c1ccc(C(F)(F)F)c(Br)c1)C1=C(CCS1(=O)=O)N2 as the molecule, how does the EC50 [1] read?
A: 219 nM

Q: And the EC50 [2]?
A: 9550 nM

Q: Which EC50 [2] does the source give for N#Cc1cccc(C2C3=C(CCCC3=O)NC3=C2C(=O)CCC3)c1 here?
A: 9770 nM

Q: For N#Cc1ccnc(C2C3=C(CCC3=O)NC3=C2S(=O)(=O)CC3)c1 (stereo not drawn), which EC50 [1] is on record?
A: > 10000 nM

Q: For CC1(C)CC(=O)C2=C(C1)NC1=C([C@@H]2c2ccc(F)c(Br)c2)S(=O)(=O)CC1, which EC50 [1] is on record?
A: 17800 nM

Q: What does the source list for CC1(C)Oc2ccc(C#N)cc2[C@H](N2CCCC2=O)[C@H]1O (single isomer, unassigned) [(-)-CROMAKALIM]?
A: Delta MAP [4]: -12%; Delta HR [5]: 13%; Delta MAP [6]: -33%; Delta HR [7]: 47%; Delta HR [8]: 38%; Delta MAP [9]: -6.3%

Q: For CC1(C)CC(=O)C2=C(C1)NC1=C([C@H]2c2ccc(F)c(Br)c2)S(=O)(=O)CC1, which EC50 [1] is on record?
A: 7080 nM

Q: Which EC50 [1] does the source give for O=C1CCCC2=C1[C@H](c1cc(Cl)c(Cl)cc1CO)C1=C(CCS1(=O)=O)N2 here?
A: 61700 nM

Q: Which EC50 [1] does the source give for CC1(C)CCC(=O)C2=C1NC1=C([C@H]2c2ccc(F)c(Br)c2)S(=O)(=O)CC1 here?
A: 631 nM

Q: What about the EC50 [2] of the same molecule?
A: 2690 nM

Q: Which EC50 [1] does the source give for O=C1CCCC2=C1[C@H](c1ccc(F)c(Cl)c1)C1=C(CCS1(=O)=O)N2 here?
A: 138 nM

Q: What about the EC50 [2] of the same molecule?
A: 214 nM

Q: With O=C1CCCC2=C1[C@H](c1ccc(Br)c(Br)c1)C1=C(CCS1(=O)=O)N2 as the molecule, how does the EC50 [1] read?
A: 55 nM

Q: What about the EC50 [2] of the same molecule?
A: 537 nM

Q: Which EC50 [1] does the source give for O=C1CCC2=C1C(c1cncc([N+](=O)[O-])c1)C1=C(CCS1(=O)=O)N2 (stereo not drawn) here?
A: > 10000 nM

Q: Which EC50 [1] does the source give for O=C1CCCC2=C1[C@H](c1ccc3nonc3c1)C1=C(CCS1(=O)=O)N2 here?
A: 214 nM

Q: What about the EC50 [2] of the same molecule?
A: 2340 nM

Q: Which results are given for CC1=C(C(=O)O)C(c2ccc(F)c(Br)c2)C2=C(CCS2(=O)=O)N1 (stereo not drawn)?
A: EC50 [1]: 1820 nM; EC50 [2]: 8710 nM

Q: With N#Cc1cc([C@H]2C3=C(CCCC3=O)NC3=C2S(=O)(=O)CC3)ccc1F as the molecule, how does the EC50 [1] read?
A: 468 nM

Q: For O=C1CCCC2=C1[C@H](c1ccc(F)c(-c3ccccc3)c1)C1=C(CCS1(=O)=O)N2, which EC50 [1] is on record?
A: 12000 nM

Q: For N#Cc1cccc([C@H]2C3=C(CCCC3=O)NC3=C2S(=O)(=O)CC3)c1, which EC50 [1] is on record?
A: 5890 nM

Q: What about the EC50 [2] of the same molecule?
A: 12900 nM

Q: With CC1(C)CCC(=O)C2=C1NC1=C([C@@H]2c2ccc(F)c(Br)c2)S(=O)(=O)CC1 as the molecule, how does the EC50 [1] read?
A: > 10000 nM

Q: With Cc1ccc([C@H]2C3=C(CCCC3=O)NC3=C2S(=O)(=O)CC3)cc1I as the molecule, how does the EC50 [1] read?
A: 21.9 nM

Q: And the EC50 [2]?
A: 309 nM

Q: Which EC50 [1] does the source give for CCc1cc(C#N)ccc1Nc1c(N[C@H](C)C(C)(C)C)c(=O)c1=O here?
A: 251 nM

Q: And the Selectivity [10]?
A: 6.6

Q: And the EC50 [11]?
A: 102 nM

Q: And the EC50 [2]?
A: 676 nM

Q: For O=C1CCCC2=C1[C@H](c1cccc(Br)c1)C1=C(CCS1(=O)=O)N2, which EC50 [1] is on record?
A: 1510 nM

Q: With COC(=O)C1=C(C)NC2=C(C1c1ccc(F)c(Br)c1)S(=O)(=O)CC2 (stereo not drawn) as the molecule, how does the EC50 [1] read?
A: 53.7 nM

Q: For O=C1CCCC2=C1[C@H](c1ccc(Cl)c(F)c1)C1=C(CCS1(=O)=O)N2, which EC50 [1] is on record?
A: 1320 nM
